Active and inactive are the calls of the source. The calls are words filed in the database; no cut-off is given here.
How the values were obtained:
Staphylococcus aureus [1] = experiment: AUBKC (0 to 48 hrs) in methicillin-resistant Staphylococcus aureus 33815 infected in in vitro pharmacokinetic model at 1500 mg, iv every 8 hrs using 10^6 CFU/ml inoculum; format: functional
Outline: (§1)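 Single-compartment dilutional in vitro PK model at 37°C in 10% Mueller-Hinton broth, stirred, flow 132 ml/h. […] Inoculum 10^6 CFU/ml added 45 min before dosing, or 10^8 CFU/ml run overnight. Viable counts with β-lactamase neutralisation. AUBKC by log-linear trapezoidal rule, at least triplicate.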

Staphylococcus aureus [2] = experiment: Antibacterial activity against methicillin-resistant Staphylococcus aureus 33921 assessed as viable count at 4 times of MIC after 48 hrs using 10^6 CFU/ml inoculum; format: functional, organism-based
Staphylococcus aureus [3] = experiment: Antibacterial activity against methicillin-resistant Staphylococcus aureus 33922 assessed as viable count at 4 times of MIC after 48 hrs using 10^6 CFU/ml inoculum; format: functional, organism-based
Staphylococcus aureus [4] = experiment: AUBKC (0 to 48 hrs) in methicillin-resistant Staphylococcus aureus 33827 infected in in vitro pharmacokinetic model at 1500 mg, iv every 8 hrs using 10^6 CFU/ml inoculum; format: functional; outline: as §1
Staphylococcus aureus [5] = experiment: Antibacterial activity against methicillin-resistant Staphylococcus aureus 33922 infected in in vitro pharmacokinetic model assessed as time required to 99.9% killing at 1500 mg, iv every 8 hrs using 10^8 CFU/ml inoculum; format: functional
Staphylococcus aureus [6] = experiment: AUBKC (0 to 24 hrs) in methicillin-resistant Staphylococcus aureus 33922 infected in in vitro pharmacokinetic model at 1500 mg, iv every 8 hrs using 10^6 CFU/ml inoculum; format: functional; outline: as §1
Staphylococcus aureus [7] = experiment: AUBKC (0 to 24 hrs) in methicillin-resistant Staphylococcus aureus 33827 infected in in vitro pharmacokinetic model at 1500 mg, iv every 8 hrs using 10^8 CFU/ml inoculum; format: functional; outline: as §1
Staphylococcus aureus [8] = experiment: Antibacterial activity against methicillin-resistant Staphylococcus aureus 33922 assessed as viable count at 2 times of MIC after 24 hrs using 10^6 CFU/ml inoculum; format: functional, organism-based
Staphylococcus aureus [9] = experiment: Antibacterial activity against methicillin-resistant Staphylococcus aureus 33829 infected in in vitro pharmacokinetic model assessed as time required to 99% killing at 1500 mg, iv every 8 hrs using 10^6 CFU/ml inoculum; format: functional
Outline: (§2)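 Single-compartment dilutional in vitro PK model, 10% Mueller-Hinton broth, 37°C, stirred, dilution 132 ml/h. […] Inoculum 10^6 CFU/ml (added 45 min pre-dose) or 10^8 CFU/ml (run overnight). Viable counts by spiral plating, beta-lactamase neutralization, detection limit 10^2 CFU/ml. At least triplicate.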

Staphylococcus aureus [10] = experiment: AUBKC (0 to 48 hrs) in methicillin-resistant Staphylococcus aureus 33827 infected in in vitro pharmacokinetic model at 750 mg, iv every 8 hrs using 10^8 CFU/ml inoculum; format: functional; outline: as §1
Staphylococcus aureus [11] = experiment: Antibacterial activity against methicillin-resistant Staphylococcus aureus 33921 in in vitro pharmacokinetic model assessed as viable count at 4 times of MIC; format: functional
Outline: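 Preexposure population analysis: time-zero model samples plated on nutrient agar without drug and with drug at multiples of the 10% broth MIC. Growth reported as log CFU/ml, detection limit 2 log10.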

Staphylococcus aureus [12] = experiment: AUBKC (0 to 48 hrs) in methicillin-resistant Staphylococcus aureus 33922 infected in in vitro pharmacokinetic model at 1500 mg, iv every 8 hrs using 10^8 CFU/ml inoculum; format: functional; outline: as §1
Staphylococcus aureus [13] = experiment: Antibacterial activity against methicillin-resistant Staphylococcus aureus 33827 infected in in vitro pharmacokinetic model assessed as reduction in viable count at 1500 mg, iv every 8 hrs measured after 24 hrs using 10^6 CFU/ml inoculum; format: functional; outline: as §2
Staphylococcus aureus [14] = experiment: Antibacterial activity against methicillin-resistant Staphylococcus aureus 33922 infected in in vitro pharmacokinetic model assessed as reduction in viable count at 750 mg, iv every 8 hrs measured after 48 hrs using 10^8 CFU/ml inoculum; format: functional
Staphylococcus aureus [15] = experiment: Antibacterial activity against methicillin-resistant Staphylococcus aureus 33827 infected in in vitro pharmacokinetic model assessed as reduction in viable count at 1500 mg, iv every 8 hrs measured after 12 hrs using 10^8 CFU/ml inoculum; format: functional; outline: as §2
Staphylococcus aureus [16] = experiment: AUBKC (0 to 24 hrs) in methicillin-resistant Staphylococcus aureus 33827 infected in in vitro pharmacokinetic model at 750 mg, iv every 8 hrs using 10^8 CFU/ml inoculum; format: functional; outline: as §1
Serum = experiment: Drug level in human serum at 1400 mg; format: ADME, cell-free
Staphylococcus aureus [17] = experiment: T>MIC for 4-log drop in count in methicillin-resistant Staphylococcus aureus 33922 in in vitro pharmacokinetic model after 24 hrs using 10^6 CFU/ml inoculum; format: functional
Staphylococcus aureus [18] = experiment: T>MIC for 2-log drop in count in methicillin-resistant Staphylococcus aureus 33820 in in vitro pharmacokinetic model after 24 hrs using 10^6 CFU/ml inoculum; format: functional
Staphylococcus aureus [19] = experiment: Antibacterial activity against methicillin-resistant Staphylococcus aureus 33827 assessed as viable count at 4 times of MIC after 48 hrs using 10^6 CFU/ml inoculum; format: functional, organism-based
Staphylococcus aureus [20] = experiment: Antibacterial activity against methicillin-sensitive Staphylococcus aureus 5956 infected in in vitro pharmacokinetic model assessed as time required to 99% killing at 750 mg, iv every 8 hrs using 10^6 CFU/ml inoculum; format: functional
Staphylococcus aureus [21] = experiment: Antibacterial activity against methicillin-resistant Staphylococcus aureus 33827 infected in in vitro pharmacokinetic model assessed as reduction in viable count at 1500 mg, iv every 8 hrs measured after 48 hrs using 10^8 CFU/ml inoculum; format: functional; outline: as §2
Staphylococcus aureus [22] = experiment: AUBKC (0 to 48 hrs) in methicillin-resistant Staphylococcus aureus 33922 infected in in vitro pharmacokinetic model at 750 mg, iv every 8 hrs using 10^8 CFU/ml inoculum; format: functional; outline: as §1
Staphylococcus aureus [23] = experiment: AUBKC (0 to 24 hrs) in methicillin-resistant Staphylococcus aureus 33922 infected in in vitro pharmacokinetic model at 750 mg, iv every 8 hrs using 10^6 CFU/ml inoculum; format: functional; outline: as §1
Staphylococcus aureus [24] = experiment: Antibacterial activity against methicillin-resistant Staphylococcus aureus 33921 infected in in vitro pharmacokinetic model assessed as time required to 99.9% killing at 750 mg, iv every 8 hrs using 10^6 CFU/ml inoculum; format: functional
Staphylococcus aureus [25] = experiment: Antibacterial activity against methicillin-resistant Staphylococcus aureus 33820 infected in in vitro pharmacokinetic model assessed as reduction in viable count at 1500 mg, iv every 8 hrs measured after 48 hrs using 10^6 CFU/ml inoculum; format: functional
Outline: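 Single-compartment dilutional in vitro PK model, 37°C, stirred, in 10% Mueller-Hinton broth. […] Inoculum 10^6 CFU/ml from a 24-h plate culture was added 45 min before dosing. Viable counts by spiral plating on nutrient agar with β-lactamase neutralization. Log change was taken from time 0; detection limit 10^2 CFU/ml; at least triplicate.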

Staphylococcus aureus [26] = experiment: Antibacterial activity against methicillin-resistant Staphylococcus aureus 33820 in in vitro pharmacokinetic model assessed as viable count at 6 times of MIC; format: functional
Outline: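 Population analysis before drug exposure (time 0). Model samples were plated on nutrient agar without drug and with tomopenem at 2×, 4× and 6× MIC (10% MHB MIC), and growth was recorded as log CFU/ml. Detection limit 2 log10.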

For C[C@@H](O)[C@H]1C(=O)N2C(C(=O)O)=C(S[C@H]3C[C@@H](C(=O)N4CC[C@H](NC(=O)CNC(=N)N)C4)N(C)C3)[C@H](C)[C@H]12 [TOMOPENEM], the AUBC (Staphylococcus aureus [1]) was 12.5 log10CFU/ml.hr, the Activity (Staphylococcus aureus [2]) was “Active” and the Activity (Staphylococcus aureus [3]) was “inactive”. For the same compound, the AUBC (Staphylococcus aureus [4]) was 35.5 log10CFU/ml.hr, the Time (Staphylococcus aureus [5]) was 24 h and the AUBC (Staphylococcus aureus [6]) was 16.9 log10CFU/ml.hr. The AUBC (Staphylococcus aureus [7]) was 84.4 log10CFU/ml.hr, the Activity (Staphylococcus aureus [8]) was “inactive” and the Time (Staphylococcus aureus [9]) was 7 h. For the same compound, the AUBC (Staphylococcus aureus [10]) was 87.9 log10CFU/ml.hr, the log10CFU/ml (Staphylococcus aureus [11]) was less than 2 and the AUBC (Staphylococcus aureus [12]) was 124.7 log10CFU/ml.hr. It also gave a log10CFU/ml (Staphylococcus aureus [13]) of 4, a log10CFU/ml (Staphylococcus aureus [14]) of 5.8 and a log10CFU/ml (Staphylococcus aureus [15]) of 3.4. The AUBC (Staphylococcus aureus [16]) was 77.4 log10CFU/ml.hr, the Drug uptake (Serum) was 100 mg/L and the “fT>MIC” value (Staphylococcus aureus [17]) was 21.5%. The “fT>MIC” value (Staphylococcus aureus [18]) was 14.5%, the Activity (Staphylococcus aureus [19]) was “inactive” and the Time (Staphylococcus aureus [20]) was 4 h. It also gave a log10CFU/ml (Staphylococcus aureus [21]) of 5.9, an AUBC (Staphylococcus aureus [22]) of 81.5 log10CFU/ml.hr and an AUBC (Staphylococcus aureus [23]) of 20.2 log10CFU/ml.hr. For the same compound, the Time (Staphylococcus aureus [24]) was 12 h, the log10CFU/ml (Staphylococcus aureus [25]) was 4.2 and the log10CFU/ml (Staphylococcus aureus [26]) was less than 2.

Source: ChEMBL document CHEMBL1255300, “Pharmacodynamics of the antibacterial effect and emergence of resistance to tomopenem, formerly RO4908463/CS-023, in an in vitro pharmacokinetic model of Staphylococcus aureus infection” (Antimicrob Agents Chemother, 2008)
